Calls of active or inactive are those of the source. The calls are words filed in the database; no cut-off is given here.
Tests used:
MDA-MB-231 [1] = experiment: Antiproliferative activity against human MDA-MB-231 cell line after 72 hrs by SRB assay; assay type: functional; details: MDA-MB-231, 72 h
Outline: (§1)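 Cells seeded at 5×10³/well in RPMI and allowed to attach in drug-free medium for 18 h. Compounds were added in DMSO/H2O (3:7) and exposure was continuous for 72 h. Cells were then fixed with cold 50% TCA for 60 min at 4°C, stained with 0.4% SRB in 1% acetic acid for 10 min at room temperature, solubilized in Tris, and OD was read at 490 nm. GI50 was derived from 100×[(T−T0)/(C−T0)]=50.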

HT-29 [2] = experiment: Antiproliferative activity against human HT29 cell line after 72 hrs by SRB assay; assay type: functional; details: HT-29, 72 h; outline: as §1
A549 [3] = experiment: Antiproliferative activity against human A549 cell line after 72 hrs by SRB assay; assay type: functional; details: A549, 72 h; outline: as §1
A549 [4] = experiment: Antiproliferative activity against human A549 cell line after 72 hrs by SRB assay at 10 ug/mL; assay type: functional, cell-based
HT-29 [5] = experiment: Antiproliferative activity against human HT29 cell line after 72 hrs by SRB assay at 10 ug/mL; assay type: functional, cell-based
MDA-MB-231 [6] = experiment: Antiproliferative activity against human MDA-MB-231 cell line after 72 hrs by SRB assay at 10 ug/mL; assay type: functional, cell-based

| GI50 (MDA-MB-231 [1]) | GI50 (HT-29 [2]) | GI50 (A549 [3]) | Compound | Activity (A549 [4]) | Activity (HT-29 [5]) | Activity (MDA-MB-231 [6]) |
| --- | --- | --- | --- | --- | --- | --- |
| 11.2 µM | 23.9 µM | 10.9 µM | COC(=O)c1cc(-c2ccc(O)c(OC)c2)c2c3cc(OC)c(O)cc3ccn12 |  |  |  |
| 8.5 µM |  | 14.3 µM | COC(=O)c1c(-c2ccc(O)c(OC)c2)c(-c2ccc(O)c(OC)c2)c2n1CCc1cc(O)c(OC)cc1-2 |  | inactive |  |
|  | 34 µM | 67.9 µM | COC(=O)c1c(-c2cc(OC)c(OC)c(OC)c2)c(-c2cc(OC)c(OC)c(OC)c2)c2n1CCc1cc(OC(C)C)c(OC)cc1-2 |  |  | inactive |
| 0.98 µM | 1 µM | 0.81 µM | COC(=O)c1c(-c2ccc(OC)c(OC)c2)c(-c2ccc(OC)c(OC)c2)c2n1CCc1cc(OC(C)C)c(OC)cc1-2 |  |  |  |
| 15 µM | 10.1 µM | 9.8 µM | COC(=O)c1c(-c2ccc(O)cc2)c(-c2ccc(O)c(OC)c2)c2c3cc(OC)c(O)cc3ccn12 |  |  |  |
| 26.3 µM |  |  | COC(=O)c1cc(-c2cccs2)c2c3cc(OC)c(O)cc3ccn12 | inactive | inactive |  |
| 19 µM | 18.1 µM | 20.3 µM | COC(=O)c1cc(-c2ccc(O)c(OC)c2)c2n1CCc1cc(OC(C)C)c(OC)cc1-2 |  |  |  |
| 14.4 µM | 10.3 µM | 9.2 µM | COC(=O)c1c(-c2ccc(OC)cc2)c(-c2ccc(OC)cc2)c2n1CCc1cc(O)c(OC)cc1-2 |  |  |  |
| 10.5 µM | 8.4 µM | 13.7 µM | COC(=O)c1c(-c2cc(O)c(O)cc2O)c(-c2cc(OC)ccc2OC)c2n1CCc1cc(O)c(OC)cc1-2 |  |  |  |
| 12.7 µM |  |  | COC(=O)c1cc(-c2cc(OC)ccc2OC)c2n1CCc1cc(O)c(OC)cc1-2 | inactive | inactive |  |
| 18.3 µM | 8.9 µM |  | COC(=O)c1c(-c2cccc([N+](=O)[O-])c2)c(-c2cccc([N+](=O)[O-])c2)c2c3cc(OC)c(O)cc3ccn12 | inactive |  |  |
| 7.7 µM |  | 11.2 µM | COC(=O)c1c(-c2ccc(OC)c(OC)c2)c(-c2ccc(OC)c(OC)c2)c2n1CCc1cc(O)c(OC)cc1-2 |  | inactive |  |
| 19.9 µM |  | 13.3 µM | COC(=O)c1cc(-c2cc(OC)ccc2OC)c2c3cc(OC)c(O)cc3ccn12 |  | inactive |  |
| 10.1 µM | 11.3 µM | 18 µM | COC(=O)c1c(-c2cccc([N+](=O)[O-])c2)c(-c2cccc([N+](=O)[O-])c2)c2n1CCc1cc(O)c(OC)cc1-2 |  |  |  |
| 7.2 µM | 18.4 µM | 6.3 µM | COC(=O)c1c(-c2cccc(O)c2)c(-c2cccc(O)c2)c2c3cc(OC)c(O)cc3ccn12 |  |  |  |
| 10.6 µM |  | 20.8 µM | COC(=O)c1c(-c2ccc(O)cc2O)c(-c2cccc(O)c2)c2c3cc(OC)c(O)cc3ccn12 |  | inactive |  |
| 9.9 µM | 9.7 µM |  | COC(=O)c1c(-c2ccc(OC)cc2)c(-c2ccc(OC)cc2)c2c3cc(OC)c(O)cc3ccn12 | inactive |  |  |
| 3.2 µM | 7.1 µM | 4.7 µM | COC(=O)c1c(-c2cc(O)c(O)cc2O)c(-c2cc(OC)ccc2OC)c2c3cc(OC)c(O)cc3ccn12 |  |  |  |
| 0.71 µM | 7.9 µM | 0.45 µM | COC(=O)c1c(-c2cc(OC)c(O)cc2O)c(-c2ccc(O)c(OC)c2)c2c3cc(OC)c(O)cc3ccn12 |  |  |  |
| 15.7 µM |  | 14.7 µM | COC(=O)c1c(-c2ccc(OC)c(OC)c2O)c(-c2cccc(O)c2)c2n1CCc1cc(O)c(OC)cc1-2 |  | inactive |  |
| 7.5 µM | 8.1 µM | 7.1 µM | COC(=O)c1c(-c2ccc(O)c(OC)c2)c(-c2ccc(O)c(OC)c2)c2c3cc(OC)c(O)cc3ccn12 |  |  |  |

The remaining lines, values behind:

| Compound | GI50 (MDA-MB-231 [1]) | GI50 (HT-29 [2]) | GI50 (A549 [3]) | Activity (A549 [4]) | Activity (HT-29 [5]) | Activity (MDA-MB-231 [6]) |
| --- | --- | --- | --- | --- | --- | --- |
| COC(=O)c1cc(-c2cc(OC)c(OC)c(OC)c2)c2n1CCc1cc(OC(C)C)c(OC)cc1-2 |  |  |  | inactive | inactive | inactive |
| COC(=O)c1cc(-c2ccc(OC(C)C)c(OC)c2)c2n1CCc1cc(OC(C)C)c(OC)cc1-2 |  |  |  | inactive | inactive | inactive |
| COc1cc(-c2c3c4cc(OC)c(O)cc4oc(=O)c3n3ccc4cc(O)c(OC)cc4c23)ccc1O [LAMELLARIN D] | 0.25 µM | 5.1 µM | 0.2 µM |  |  |  |
| COC(=O)c1c(-c2cc(OC)c(O)cc2OC)c(-c2ccc(O)c(OC)c2)c2c3cc(OC)c(O)cc3ccn12 |  |  |  | inactive | inactive | inactive |
| COC(=O)c1c(-c2ccc(OC(F)(F)F)cc2)c(-c2ccc(OC(F)(F)F)cc2)c2c3cc(OC)c(O)cc3ccn12 |  |  |  | inactive | inactive | inactive |
| COC(=O)c1c(-c2cc(OC)c(OC(C)C)cc2OC(C)C)c(-c2ccc(OC(C)C)c(OC)c2)c2c3cc(OC)c(OC(C)C)cc3ccn12 |  | 13.6 µM |  | inactive |  | inactive |
| COC(=O)c1c(-c2ccc(O)cc2O)c(-c2cccc(O)c2)c2n1CCc1cc(O)c(OC)cc1-2 |  |  |  | inactive | inactive | inactive |
| COC(=O)c1cc(-c2ccc(O)c(OC)c2)c2n1CCc1cc(O)c(OC)cc1-2 | 22.3 µM | 18 µM | 14.2 µM |  |  |  |
| COC(=O)c1c(-c2ccc(O)c(OC)c2)c(-c2ccc(O)c(OC)c2)c2n1CCc1cc(OC(C)C)c(OC)cc1-2 | 7.1 µM | 6.9 µM | 14.7 µM |  |  |  |
| COC(=O)c1c(-c2cccs2)c(-c2cccs2)c2c3cc(OC)c(O)cc3ccn12 | 19.7 µM |  | 20.4 µM |  | inactive |  |
| COC(=O)c1c(-c2cccs2)c(-c2cccs2)c2n1CCc1cc(OC(C)C)c(OC)cc1-2 |  |  |  | inactive | inactive | inactive |
| COC(=O)c1c(-c2ccc(OC(F)(F)F)cc2)c(-c2ccc(OC(F)(F)F)cc2)c2n1CCc1cc(O)c(OC)cc1-2 |  |  |  | inactive | inactive | inactive |
| COC(=O)c1c(-c2cc(OC)c(O)cc2O)c(-c2ccc(O)c(OC)c2)c2n1CCc1cc(O)c(OC)cc1-2 | 3.1 µM | 17.1 µM | 5 µM |  |  |  |
| COC(=O)c1c(-c2ccc(OC)c(OC)c2)c(-c2ccc(OC)c(OC)c2)c2c3cc(OC)c(O)cc3ccn12 |  |  |  | inactive | inactive | inactive |
| COC(=O)c1cc(-c2ccc(N(C)C)cc2)c2n1CCc1cc(OC(C)C)c(OC)cc1-2 |  |  |  | inactive | inactive | inactive |
| COC(=O)c1c(-c2ccc(O)cc2)c(-c2ccc(O)cc2)c2n1CCc1cc(O)c(OC)cc1-2 |  |  |  | inactive | inactive | inactive |
| COC(=O)c1cc(-c2ccc(N(C)C)cc2)c2n1CCc1cc(O)c(OC)cc1-2 |  |  |  | inactive | inactive | inactive |
| COC(=O)c1cc(-c2cc(OC)c(OC)c(OC)c2)c2c3cc(OC)c(O)cc3ccn12 |  |  |  | inactive | inactive | inactive |
| COC(=O)c1c(-c2ccc(OC)c(OC)c2)c(-c2ccc(O)c(OC)c2)c2c3cc(OC)c(O)cc3ccn12 |  |  |  | inactive | inactive | inactive |
| COC(=O)c1c(-c2ccc(O)cc2)c(-c2ccc(O)cc2)c2c3cc(OC)c(O)cc3ccn12 | 4.1 µM | 9.8 µM | 3.5 µM |  |  |  |
| COC(=O)c1c(-c2cc(OC)c(OC(C)C)cc2OC(C)C)c(-c2ccc(OC(C)C)c(OC)c2)c2n1CCc1cc(OC(C)C)c(OC)cc1-2 |  |  |  | inactive | inactive | inactive |
| COC(=O)c1c(-c2cccs2)c(-c2cccs2)c2c3cc(OC)c(OC(C)C)cc3ccn12 |  |  |  | inactive | inactive | inactive |
| COC(=O)c1c(-c2ccc(N(C)C)cc2)c(-c2ccc(N(C)C)cc2)c2n1CCc1cc(O)c(OC)cc1-2 | 13.7 µM |  |  | inactive | inactive |  |
| COC(=O)c1c(-c2cc(OC)c(O)cc2OC)c(-c2ccc(O)c(OC)c2)c2n1CCc1cc(O)c(OC)cc1-2 | 7.6 µM |  | 8.9 µM |  | inactive |  |
| COC(=O)c1c(-c2cc(OC)c(OC)c(OC)c2)c(-c2cc(OC)c(OC)c(OC)c2)c2c3cc(OC)c(O)cc3ccn12 |  |  |  | inactive | inactive | inactive |

— ChEMBL document CHEMBL1148492, “Synthesis and structure-activity relationship study of potent cytotoxic analogues of the marine alkaloid Lamellarin D” (2006)
